Test results as given in ChEMBL document CHEMBL1152584, “Synthesis of heteroaromatic tropeines and heterogeneous binding to glycine receptors” (Bioorg Med Chem, 2009).
pIC50: −log10 of the molar value.

Key:
[1] = target: T1, Glycine receptor subunit alpha-1 (Rattus norvegicus) (UniProt P07727); test: Selectivity ratio of IC50 for GlyR low affinity site to IC50 for GlyR high affinity site in Wistar rat spinal cord
T1 sequence (whole entry): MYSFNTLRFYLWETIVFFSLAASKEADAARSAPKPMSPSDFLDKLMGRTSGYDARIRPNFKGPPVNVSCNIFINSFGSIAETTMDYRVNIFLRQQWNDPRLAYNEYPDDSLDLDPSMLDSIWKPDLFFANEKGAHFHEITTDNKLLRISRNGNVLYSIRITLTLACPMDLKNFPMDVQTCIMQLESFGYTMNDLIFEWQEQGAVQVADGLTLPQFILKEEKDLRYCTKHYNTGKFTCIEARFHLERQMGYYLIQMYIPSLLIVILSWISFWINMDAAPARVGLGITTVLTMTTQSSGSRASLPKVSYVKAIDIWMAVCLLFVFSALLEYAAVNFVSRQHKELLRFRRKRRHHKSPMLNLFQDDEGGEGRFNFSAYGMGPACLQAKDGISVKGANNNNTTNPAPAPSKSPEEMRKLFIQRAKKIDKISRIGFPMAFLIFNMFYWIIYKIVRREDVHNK

[2] = target: T2, Glycine receptor subunit alpha-1 (Rattus norvegicus, UniProt P07727); test: Displacement of [3H]strychnine from GlyR in Wistar rat spinal cord by scintillation spectrometry
T2 sequence (P07727 whole entry): T1 sequence (whole entry)
How it was run: (§1)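 Duplicate aliquots filtered, washed with ice-cold buffer, counted by scintillation. Nonspecific binding defined with 2 mM glycine. IC50 and Hill slope from nonlinear sigmoidal fitting. Two-site fits used pooled data, chosen by F test.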

[3] = target: T2, Glycine receptor subunit alpha-1; test: Displacement of [3H]strychnine from GlyR low affinity site in Wistar rat spinal cord by scintillation spectrometry; how it was run: as §1
[4] = target: T2, Glycine receptor subunit alpha-1; test: Displacement of [3H]strychnine from GlyR high affinity site in Wistar rat spinal cord by scintillation spectrometry; how it was run: as §1
[5] = target: T3, 5-hydroxytryptamine receptor 3A (Rattus norvegicus, UniProt P35563); test: Displacement of [3H]granisectron from 5HT3 receptor in Wistar rat forebrain
T3 sequence (P35563 whole entry): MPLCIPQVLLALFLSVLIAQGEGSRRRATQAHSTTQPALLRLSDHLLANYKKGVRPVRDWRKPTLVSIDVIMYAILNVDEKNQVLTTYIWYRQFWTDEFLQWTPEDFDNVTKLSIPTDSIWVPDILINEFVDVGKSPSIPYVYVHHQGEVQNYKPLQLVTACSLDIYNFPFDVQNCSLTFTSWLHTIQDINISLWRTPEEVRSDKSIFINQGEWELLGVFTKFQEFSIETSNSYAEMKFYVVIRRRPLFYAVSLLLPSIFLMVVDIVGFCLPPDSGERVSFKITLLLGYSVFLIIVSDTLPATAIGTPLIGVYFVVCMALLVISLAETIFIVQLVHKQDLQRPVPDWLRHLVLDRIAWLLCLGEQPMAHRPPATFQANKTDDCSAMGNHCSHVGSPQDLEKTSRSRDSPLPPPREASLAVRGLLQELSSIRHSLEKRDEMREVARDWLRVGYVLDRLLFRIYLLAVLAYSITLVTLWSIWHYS
How it was run: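 Crude membranes from male rat forebrain (cortex + hippocampus), homogenized in 10 mM HEPES/140 mM NaCl pH 7.5, centrifuged, washed, frozen; thawed and spun before use. Incubated with 0.2 nM [3H]granisetron at 0 °C for 2.5 h. Nonspecific binding defined with 10 µM granisetron.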

[6] = target: T2, Glycine receptor subunit alpha-1; test: Displacement of [3H]strychnine from GlyR low affinity site in Wistar rat spinal cord by scintillation spectrometry in presence of 10 uM glycine; how it was run: as §1
[7] = target: T2, Glycine receptor subunit alpha-1; test: Displacement of [3H]strychnine from GlyR high affinity site in Wistar rat spinal cord by scintillation spectrometry in presence of 10 uM glycine; how it was run: as §1
[8] = target: T2, Glycine receptor subunit alpha-1; test: Displacement of [3H]strychnine from GlyR in Wistar rat spinal cord by scintillation spectrometry in presence of 10 uM glycine; how it was run: as §1

Question: O=C(O[C@H]1C[C@H]2CC[C@@H](C1)N2)c1cccs1 was tested. Which Ratio IC50 [1] did it give?
Answer: 1

Question: And the pIC50 [2]?
Answer: 7.38

Question: What does the source list for O=C(O[C@H]1C[C@H]2CC[C@@H](C1)N2)c1ccco1?
Answer: Ratio IC50 [1]: 1; pIC50 [2]: 7.10

Question: What does the source list for CN1[C@@H]2CC[C@H]1C[C@H](OC(=O)c1cc3ccccc3[nH]1)C2?
Answer: Ratio IC50 [1]: 133; pIC50 [3]: 5.10; pIC50 [4]: 7.22; pIC50 [2]: 5.33

Question: With CN1[C@@H]2CC[C@H]1C[C@@H](OC(=O)c1ccco1)C2 as the compound, how does the Ratio IC50 [1] read?
Answer: 200

Question: What about the pIC50 [3] of the same compound?
Answer: 5.00

Question: What about the pIC50 [4] of the same compound?
Answer: 7.30

Question: And the pIC50 [2]?
Answer: 5.25

Question: How did the Ratio IC50 [1] turn out when O=C(O[C@H]1C[C@H]2CC[C@@H](C1)N2)c1cccnc1 was run?
Answer: 1

Question: What about the pIC50 [2] of the same compound?
Answer: 7.00

Question: Which Ratio IC50 [1] does the source give for CN1[C@@H]2CC[C@H]1C[C@@H](OC(=O)c1cccnc1)C2 here?
Answer: 390

Question: And the pIC50 [3]?
Answer: 4.64

Question: And the pIC50 [4]?
Answer: 7.23

Question: And the pIC50 [2]?
Answer: 5.37

Question: For CN1[C@@H]2CC[C@H]1C[C@@H](OC(=O)c1cccs1)C2, which Ratio IC50 [1] is on record?
Answer: 47

Question: And the pIC50 [3]?
Answer: 5.37

Question: What about the pIC50 [4] of the same compound?
Answer: 7.05

Question: And the pIC50 [2]?
Answer: 5.72

Question: What does the source list for CN1[C@@H]2CC[C@H]1C[C@@H](OC(=O)c1cccn1C)C2?
Answer: Ratio IC50 [1]: > 1; pIC50 [2]: 5.12

Question: For O=C(O[C@H]1C[C@H]2CC[C@@H](C1)N2)c1cnc2ccccc2c1, which Ratio IC50 [1] is on record?
Answer: 1

Question: What about the pIC50 [2] of the same compound?
Answer: 6.78

Question: What does the source list for CN1[C@@H]2CC[C@H]1C[C@@H](OC(=O)c1ccc[nH]1)C2?
Answer: Ratio IC50 [1]: 615; pIC50 [3]: 4.68; pIC50 [4]: 7.47; pIC50 [2]: 4.95

Question: For CN1[C@@H]2CC[C@H]1C[C@@H](OC(=O)c1cc3ccccc3n1C)C2, which Ratio IC50 [1] is on record?
Answer: 240

Question: And the pIC50 [3]?
Answer: 5.62

Question: What about the pIC50 [4] of the same compound?
Answer: 7.99

Question: And the pIC50 [2]?
Answer: 5.80

Question: What about the pIC50 [5] of the same compound?
Answer: 7.74

Question: For Cn1c(C(=O)O[C@H]2C[C@H]3CC[C@@H](C2)N3)cc2ccccc21, which Ratio IC50 [1] is on record?
Answer: 11

Question: And the pIC50 [3]?
Answer: 6.90

Question: And the pIC50 [6]?
Answer: 6.87

Question: And the pIC50 [4]?
Answer: 7.94

Question: What about the pIC50 [7] of the same compound?
Answer: 8.97

Question: What about the pIC50 [2] of the same compound?
Answer: 7.47

Question: What about the pIC50 [5] of the same compound?
Answer: 7.60

Question: What about the pIC50 [8] of the same compound?
Answer: 7.15

Question: With O=C(O[C@H]1C[C@H]2CC[C@@H](C1)N2)c1ccc[nH]1 as the compound, how does the Ratio IC50 [1] read?
Answer: 1

Question: And the pIC50 [2]?
Answer: 6.89

Question: Which results are given for O=C(O[C@H]1C[C@H]2CC[C@@H](C1)N2)c1cc2ccccc2[nH]1?
Answer: Ratio IC50 [1]: 1; pIC50 [2]: 6.63; pIC50 [5]: 7.49

Question: For CN1[C@@H]2CC[C@H]1C[C@@H](OC(=O)c1cnc3ccccc3c1)C2, which Ratio IC50 [1] is on record?
Answer: 76

Question: And the pIC50 [3]?
Answer: 5.26

Question: What about the pIC50 [4] of the same compound?
Answer: 7.14

Question: And the pIC50 [2]?
Answer: 5.72
